Measurements from article PMC7397943 (Journal of Ethnopharmacology, 2020).

Legend:
[1] = test system: VSV pseudotyped HIV (VSV–HIV); experiment: microbe, parasite or virus in culture; assay type: cell-based, HIV–1; details: for IC50: Vesicular stomatitis virus, MT2, 48 h, read-out: IC50 μM VSV–HIV (CI95%; R2); for Effect on viral entry: comparison of HIV IC50 and VSV–HIV IC50 in MT–2 cells
[2] = test system: HIV transcription (pNL4.3–Luc); experiment: HIV transcription assay: MT–2 cells transfected with pNL4.3–Luc; assay type: cell-based, HIV–1
How it was run: (§1)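 MT-2 cells were electroporated at 260 V in serum-free RPMI with a luciferase reporter: pNL4.3-Luc (whole HIV-1 genome), 3-enh-κB-ConA-luc (three κB copies), or Sp1-Luc (two Sp1 sites). Cells were seeded in complete RPMI with serial dilutions or one selected concentration of test compound at 37 °C for 48 h. PMA 100 nM was the reference. RLUs were expressed as % of DMSO control, with Bonferroni-corrected one-way ANOVA.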

[3] = Cell viability in mock–infected MT–2 cells; assay type: cell-based; details: human, mock-infected MT-2 cells
How it was run: (§2)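 Test compound (from 10 mg/mL or 10 mM DMSO stocks) was added at graded concentrations to mock-infected MT-2 cells, run in parallel with the 48 h antiviral assay. Cells were grown in RPMI-1640 with 10% FBS, 2 mM L-glutamine and penicillin/streptomycin at 37 °C, 5% CO2. Viability was read by CellTiter Glo as % of the DMSO-matched control. CC50 came from non-linear regression.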

MT–2 cells = experiment: Cell viability in mock–infected MT–2 cells; assay type: cell-based; details: MT–2 cells
How it was run: as §2

NF–κB = NF–κB activity: MT–2 cells transfected with NF–κB–Luc plasmid; assay type: cell-based
How it was run: as §1

[4] = test system: recombinant HIV–1 (NL4.3–Ren); assay type: cell-based; details: Human immunodeficiency virus 1, MT2, 48 h, read-out: IC50 μM HIV (CI95%; R2), isolated compounds, MT–2 cells, wild type HIV NL4.3–Ren
How it was run: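 MT-2 cells (RPMI-1640, 10% FBS, 2 mM L-glutamine, penicillin/streptomycin; 37 °C, 5% CO2) were infected with NL4.3-Ren supernatant (100.000 RLUs or 20 ng p24 per well) alongside serial dilutions of test compound (10 mM DMSO stock). Enfuvirtide served as control. After 48 h, lysates were read for Renilla-luciferase RLUs against vehicle-matched untreated cells (100%). IC50 came from non-linear regression.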

Sp1 = Sp1 activity: MT–2 cells transfected with Sp1–Luc plasmid; assay type: cell-based; details: 48 h
How it was run: as §1

THP–1 cells = experiment: Glutathione determination; assay type: cell-based; details: maximum redox index reached, maximum 1 (all glutathione reduced)
How it was run: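 THP-1 cells were treated with serial dilutions of test compound, with resveratrol as reference. Cells were lysed in 0.1 M sodium phosphate/0.005 M EDTA, pH 8, plus 60% HClO4 (10 μL/mL), then spun at 6000g for 10 min at 4 °C. GSH and GSSG were measured by OPT fluorescence (ex 350/em 420 nm) against a GSH standard curve. Redox index = GSH/(GSH+GSSG), maximum 1. EC50 and Emax came from non-linear dose-response fits.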

[5] = fixed concentration 20 μM, pNL4.3–Luc, 48 h
[6] = fixed concentration 20 μM, NF–κB–Luc, 48 h

Compound	IC50 [1]	Effect on viral entry [1]	Effect on HIV transcription ([2]; 4 μM, pNL4.3–Luc, 48 h, vs untreated control)	CC50 at 48 h [3]	Concentrations toxic to MT–2 cells (MT–2 cells)	Effect on NF–κB activity (NF–κB; 4 μM, NF–κB–Luc, 48 h, vs untreated control)	IC50 [4]	Effect on Sp1 activity (Sp1; 4 μM, vs untreated control)	Emax (CI95%) (THP–1 cells)	Effect on HIV transcription ([2]; one selected active concentration (not given), compared with damsin)	Toxicity at 100 μM (MT–2 cells; 100 μM)	Effect on NF–κB activity (NF–κB; one selected active concentration (not given))	Effect on HIV transcription [2, 5]	Effect on NF–κB activity (NF–κB; [6])	Effect on Sp1 activity (Sp1; fixed concentration 20 μM)
C=C1C(=O)O[C@@H]2[C@H]1CC[C@H](C)[C@@H]1CCC(=O)[C@@]21C [Damsin, damsin]	0.83 µM	viral entry is not their target	completely inhibits	20 to 100 µM	higher than 20 μM	completely inhibits	0.84 µM	completely inhibits	–	–	–	–	–	–	–
Oc1ccc(/C=C/c2cc(O)cc(O)c2)cc1 [Resveratrol, resveratrol, reference compound]	–	–	–	–	–	–	–	–	0.94 (0.92–0.96)	–	–	–	–	–	–
C[C@]12CCC(=O)C=C1C=C[C@@H]1[C@@H]2CC[C@@]2(C)[C@H]1CC[C@@]21CCC(=O)O1 [Canrenone, canrenone]	14.2 µM	viral entry is not their target	–	~100 µM	–	–	18.9 µM	–	–	slightly less active	slight toxicity	more powerful activity as a NF–κB inhibitor than as a Sp1 inhibitor	–	–	–
COc1c(OC)c(O)c2c(=O)cc(-c3ccc(O)cc3)oc2c1OC [Xanthomicrol, xanthomicrol]	34.4 µM	HIV–1 entry is impaired	–	> 100 µM	–	–	17.4 µM	–	0.93 (0.81–1.04)	–	–	–	active as HIV transcriptional inhibitor	weak inhibition of NF–κB	no effect on Sp1
COc1ccc(-c2cc(=O)c3cc(OC)ccc3o2)c(OC)c1 [Trimethoxyflavone, 6,2′,4′–trimethoxyflavone]	35.6 µM	ruling out an effect on viral entry	–	> 100 µM	–	–	28.4 µM	–	0.74 (0.47–1.00)	–	–	–	almost complete inhibition	almost complete inhibition	almost complete inhibition
